Only some compounds are listed: those with a hit (about 1.9% of all), similar ones and a draw of the others.
SR-BI HDL uptake – blocks mouse SR-BI lipid uptake from DiI-HDL; Q61009; ldlA[mSR-BI] CHO cells, DiI-HDL uptake fluorescence, 3 h; inhibition, % at 12.5 µM; hit rate 0.96% among 320,000;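 active = mean replicate inhibition of at least 70% and a set share of replicates each scoring 70 or more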;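 note: 0% = median of neutral control wells and 100% = median of positive control wells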
Rin1-Abl PPI inh – blocks binding of human Rin1 to Abl. TR-FRET Rin1/Abl binding, biochemical. inhibition, % at 7.35 µM. hit rate 0.4% among 360,000. AID 588664; in the data active = inhibition above about 5%, passing the limit was not always enough
Target sequence (P00519 whole entry, looked up): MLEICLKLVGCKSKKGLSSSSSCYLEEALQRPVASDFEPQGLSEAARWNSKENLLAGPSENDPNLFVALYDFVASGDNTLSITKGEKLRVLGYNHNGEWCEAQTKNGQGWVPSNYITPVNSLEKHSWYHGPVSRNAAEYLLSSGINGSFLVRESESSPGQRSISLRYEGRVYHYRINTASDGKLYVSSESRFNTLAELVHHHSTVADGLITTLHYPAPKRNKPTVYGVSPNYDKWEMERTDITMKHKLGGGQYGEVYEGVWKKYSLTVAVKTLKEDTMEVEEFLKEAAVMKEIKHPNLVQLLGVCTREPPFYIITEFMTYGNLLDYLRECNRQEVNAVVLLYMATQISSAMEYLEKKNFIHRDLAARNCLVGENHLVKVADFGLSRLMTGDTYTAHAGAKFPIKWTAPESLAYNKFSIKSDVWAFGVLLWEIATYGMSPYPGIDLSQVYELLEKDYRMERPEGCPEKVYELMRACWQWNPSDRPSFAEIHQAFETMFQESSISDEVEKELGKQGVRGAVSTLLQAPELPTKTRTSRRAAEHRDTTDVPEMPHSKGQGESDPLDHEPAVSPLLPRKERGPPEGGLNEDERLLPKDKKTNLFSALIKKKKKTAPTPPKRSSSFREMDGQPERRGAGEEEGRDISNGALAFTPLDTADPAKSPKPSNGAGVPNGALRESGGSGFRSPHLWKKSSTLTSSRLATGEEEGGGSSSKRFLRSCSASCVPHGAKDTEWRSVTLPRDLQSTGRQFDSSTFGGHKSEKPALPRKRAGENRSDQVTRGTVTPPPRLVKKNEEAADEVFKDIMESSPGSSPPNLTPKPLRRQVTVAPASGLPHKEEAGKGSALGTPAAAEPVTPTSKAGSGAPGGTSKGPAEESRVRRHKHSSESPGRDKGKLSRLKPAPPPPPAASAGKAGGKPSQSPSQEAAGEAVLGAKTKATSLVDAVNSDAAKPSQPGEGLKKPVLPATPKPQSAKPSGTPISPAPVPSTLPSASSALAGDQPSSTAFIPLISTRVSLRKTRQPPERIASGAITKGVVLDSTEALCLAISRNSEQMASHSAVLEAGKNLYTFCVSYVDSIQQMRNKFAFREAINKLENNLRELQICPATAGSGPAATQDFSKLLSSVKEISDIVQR
Target sequence (Q13671 whole entry, looked up): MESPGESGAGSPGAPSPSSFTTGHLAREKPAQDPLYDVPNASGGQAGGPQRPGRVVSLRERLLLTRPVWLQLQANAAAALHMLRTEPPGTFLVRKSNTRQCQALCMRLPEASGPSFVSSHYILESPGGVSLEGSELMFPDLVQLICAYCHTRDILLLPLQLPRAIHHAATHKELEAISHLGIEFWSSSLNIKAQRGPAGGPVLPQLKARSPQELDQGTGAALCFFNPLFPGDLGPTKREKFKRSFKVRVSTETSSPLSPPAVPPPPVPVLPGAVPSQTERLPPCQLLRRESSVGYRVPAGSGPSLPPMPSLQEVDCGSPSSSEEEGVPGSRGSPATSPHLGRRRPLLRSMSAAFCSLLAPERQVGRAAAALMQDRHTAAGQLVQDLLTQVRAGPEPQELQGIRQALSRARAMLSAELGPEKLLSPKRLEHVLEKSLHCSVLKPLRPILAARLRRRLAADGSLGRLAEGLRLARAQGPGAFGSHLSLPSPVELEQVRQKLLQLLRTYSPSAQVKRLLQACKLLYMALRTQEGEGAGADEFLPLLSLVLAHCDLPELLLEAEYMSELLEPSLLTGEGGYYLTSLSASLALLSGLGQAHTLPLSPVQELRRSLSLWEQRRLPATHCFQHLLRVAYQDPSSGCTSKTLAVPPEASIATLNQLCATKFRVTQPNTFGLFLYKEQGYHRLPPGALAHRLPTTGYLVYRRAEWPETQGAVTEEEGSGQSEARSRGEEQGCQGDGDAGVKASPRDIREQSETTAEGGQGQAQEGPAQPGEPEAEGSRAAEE
SR-BI DiI-HDL act – activators of SR-BI mediated HDL lipid uptake; CHO ldlA[mSR-BI] cells, DiI-HDL uptake fluorescence, 3 h; 100 = double the neutral-control signal; activation, % at 12.5 µM; hit rate 0.096% among 320,000; AID 504775;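 active = mean replicate activation of at least 60% and every replicate at or above 60%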;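 note: 0% = median plate neutral-control signal and 100% = twice that signal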
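material = CHO ldlA[mSR-BI] cells | medium = Ham's F12 with 0.5% BSA, HEPES 25 mM, pH 7.4 | reagent = fluorescent DiI-HDL, 10 µg/mL final | compound dosing = single-point compound dose | incubation = 3 h, 37 °C | measured by = bottom-read fluorescence, 550/595 nm | measure = HDL uptake via cellular fluorescence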
GRK2 aptamer HTS – inhibitors of human GRK2 displacing RNA aptamer; P25098; bead flow cytometry, FAM-aptamer displacement from GRK2; inhibition of aptamer binding, % at 10 µM; hit rate 0.59% among 330,000;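 active = inhibition of aptamer binding above 40%, roughly 3 SD of noise, on plates passing a quality check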;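 note: median bead fluorescence of bound FAM aptamer so fluorescent compounds give negative values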
GRK2 inh confirm – confirmation of human GRK2 inhibitors displacing RNA aptamer | shares compounds with GRK2 aptamer HTS | bead-bound GRK2, FAM-aptamer displacement, flow cytometry | aptamer displacement, % at 10 µM | hit rate 4% among 2,000 | AID 504451;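 active = aptamer displacement above 40%, near three times the noise of non-fluorescent compounds, on plates passing quality checks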;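 note: negative values mostly reflect intrinsic compound fluorescence rather than true enhancement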
FAM quench CP1 – aptamer fluorescence quenching in GRK2 counter-screen; AID 504580; Carboxyfluorescein RNA aptamer on beads, flow cytometry quenching; hits give low values; shares compounds with GRK2 aptamer HTS; fluorescence response (% of DMSO), % at 10 µM; 2,000 tested, under 10 active;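 active = compounds that quench the bead-bound fluorescent RNA probe, cutting fluorescence to under half of the solvent control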;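 note: counterscreen run without GRK2 so only probe quenching by compound is measured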
GRK2 confirm 2 – confirmation of human GRK2 inhibitors binding RNA aptamer site. shares compounds with GRK2 aptamer HTS. bead-bound GRK2, FAM-aptamer displacement, flow cytometry. inhibition of aptamer binding, % at 10 µM. 360 tested, under 10 active. AID 504782;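 active = inhibition of aptamer binding above 40%, about triple the noise seen with nonglowing compounds, on plates passing quality control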;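 note: negative values mostly come from compounds that fluoresce themselves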
FAM quench SP – aptamer fluorescence quenching in GRK2 counter-screen; shares compounds with GRK2 aptamer HTS; AID 588494; fluorescence response vs DMSO, % at 10 µM; 360 tested, under 10 active; carboxyfluorescein RNA aptamer beads, flow cytometry quenching; hits give low values;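 active = response vs DMSO under 50%, meaning signal dropped by over half, treated as fluorescence quencher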;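 note: labelled aptamer on streptavidin beads without GRK2 as a quench counter-screen; 100% = bead fluorescence of DMSO wells and lower means quenching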
* = called active by the depositor; nt = no result given.

SMILES | SR-BI HDL uptake | Rin1-Abl PPI inh | SR-BI DiI-HDL act | GRK2 aptamer HTS | GRK2 inh confirm | FAM quench CP1 | others
COc1ccc(NC(=S)NCc2cccs2)cc1 | -11 | -1 | 11 | 62* | 0 | 110
COCCC(C(=O)Oc1c(C(C)(C)C)cc(C)cc1C(C)(C)C)c1ccccc1 (stereo not drawn) | 0 | 2 | 0 | 0 | nt | nt
CCN(CC)c1ccc(/C=N/N2CCOCC2)cc1 | 10 | 0 | -10 | 0 | nt | nt
COCCc1ccc(OC2(C)CCN(Cc3ccc(OC)c4ccccc34)C2)cc1 (stereo not drawn) | nt | -1 | nt | nt | nt | nt
COc1cc(/C=C/C(=O)NCC2CCCCC2)cc(OC)c1OC | nt | 1 | nt | 63* | 0 | 106
Cc1cc(NC(=O)Nc2ccc3c(ccn3C)c2)sn1 | 14 | -1 | -14 | 0 | 0 | 99
CCCNC(=O)C1(C)CCN(C(=O)c2sccc2C)C1 (stereo not drawn) | nt | 2 | nt | nt | nt | nt
Cc1nnc(N2CCC(C(=O)N3CCCCC3)CC2)c2nn(-c3ccc(Cl)cc3)c(C)c12 | 46 | 6 | -46 | 0 | nt | nt
CN1C2=CC=CC=CC2=[N+](C)C12C([N+](=O)[O-])=CC(=[N+]([O-])[O-])C=C2[N+](=O)[O-] (stereo not drawn) | -24 | -1 | 24 | 48* | 3 | 100
COc1ccc(C(=O)c2sc(Nc3ccccc3)c(C(=O)Nc3ccc(OC)c(OC)c3)c2N)cc1 | nt | 2 | nt | 2 | nt | nt
CCOc1ccc(NS(=O)(=O)c2ccc3[nH]c(=O)[nH]c3c2)cc1 | -4 | 2 | 4 | 50* | -3 | 96
Cc1cccc(NC(=O)Nc2ccc(Cl)c(Cl)c2)n1 | 33 | -2 | -33 | nt | nt | nt
Cc1ccc(C(=Cc2ccc([N+](=O)[O-])cc2)C(=O)O)cc1 | nt | 0 | nt | nt | nt | nt
CCn1cc(Cl)c(C(=O)NNC(=O)CCn2cc([N+](=O)[O-])cn2)n1 | -15 | -1 | 15 | 63* | nt | nt | GRK2 confirm 2=-34;FAM quench SP=101
Cc1oc(-c2ccccc2Cl)nc1CSc1nc2c(c(=O)[nH]1)CCC2 | -19 | -3 | 19 | 56* | 7 | 99
O=C(COC(=O)Cc1ccc(Cl)cc1)NCc1ccco1 | -37 | 7 | 37 | 59* | 33 | 98
Cc1ccc(S(=O)(=O)N2CCOCC2)cc1NC(=O)COC(=O)/C=C/c1ccco1 | -17 | 3 | 17 | 63* | 9 | 91
C[C@H](CO)N1C[C@H](C)[C@@H](CN(C)Cc2ccc(C(=O)O)cc2)Oc2ncc(-c3ccc(C(=O)N(C)C)cc3)cc2C1=O | nt | 1 | nt | nt | nt | nt
CCCCC(=O)Nc1cccc(NC(=O)CC)c1 | -43 | -4 | 43 | 0 | nt | nt
COc1cccc(/C=N/NC(=O)CNC(=O)c2ccc3c(c2)OCCO3)c1O | -13 | -5 | 13 | 1 | nt | nt
CCOC(=O)C1(C)CCN1C(=O)c1ccc(Cl)nc1 (stereo not drawn) | nt | 1 | nt | nt | nt | nt
CCC(C)NC(=O)NC(=O)CSc1nnc(-c2ccccc2F)n1C1CC1 (stereo not drawn) | -5 | 1 | 5 | 49* | 1 | 106
COc1ccc(-c2nnc(C(C)Nc3cccc(C(=O)NC4CC4)c3)o2)cc1 (stereo not drawn) | 9 | 4 | -9 | 11 | 2 | 100
COc1cc(/C=N/NC(N)=O)ccc1OCC(=O)Nc1ccc(C)c(C)c1 | 35 | 1 | -35 | 1 | nt | nt
O=C(CNc1cccc(F)c1)N1CCc2ccccc2C1 | -24 | -2 | 24 | 51* | nt | nt | GRK2 confirm 2=25;FAM quench SP=102
SMILES | SR-BI HDL uptake | Rin1-Abl PPI inh | SR-BI DiI-HDL act | GRK2 aptamer HTS | GRK2 inh confirm | FAM quench CP1 | others
CNC(=O)OCc1ncn(-c2ccccc2)c1COC(=O)NC | nt | 9 | nt | nt | nt | nt
CCNC(=O)C1(C)CCCN(C(=O)c2cc(-c3cccs3)oc2C)C1 (stereo not drawn) | nt | -3 | nt | nt | nt | nt
CCN(CC)CCOC(=O)C1(c2ccccc2)CCCC1 | -8 | 1 | 8 | 69* | 0 | 99
Cc1nc(SCC(=O)N2CCCC2=O)c2c(C)c(C)sc2n1 | nt | -3 | nt | nt | nt | nt
CC(C)c1nnc(NC(=O)c2cccs2)s1 | -34 | -4 | 34 | 44* | -3 | 98
CC1(C(=O)Nc2cccc(C#N)c2)CCN1C(=O)C1(c2ccccc2)CC1 (stereo not drawn) | nt | 0 | nt | nt | nt | nt
COc1ccc(Cl)cc1NC(=O)CN(C)C(C)C(=O)NC(=O)NC1CCCCC1 (stereo not drawn) | 28 | -1 | -28 | 3 | nt | nt
Cc1ccc(NC2c3ncccc3C(=O)N2Cc2ccc(F)cc2)cc1 (stereo not drawn) | -25 | 0 | 25 | 76* | 0 | 104
Cc1c(Cl)cccc1NS(=O)(=O)c1cn(C)c(=O)n(C)c1=O | -21 | -4 | 21 | 59* | -2 | 102
Nc1c2c(nc3ccc(Br)cc13)N(c1ccccc1)CC2 | 67 | -1 | -67 | 0 | nt | nt
O=C(COc1coc(CN2CCCc3ccccc32)cc1=O)Nc1ccc([N+](=O)[O-])cc1 | 28 | 0 | -28 | 62* | -5 | 100
Cc1[nH]nc2c1/C(=N\O)CCC2 | -14 | 1 | 14 | 40 | -3 | 102
Cc1ccc(CN2CCN(CC(C)C)C(CCO)C2)s1 (stereo not drawn) | -23 | -2 | 23 | 97* | -1 | 98
COc1cc([C@@H]2C[C@H]3CN(c4ccccc4)C(=O)[C@]34CCCN24)cc(OC)c1OC | nt | 2 | nt | 0 | nt | nt
COc1ccc(C(=O)N/C(=C\c2ccccc2)C(=O)Nc2cccc(C(=O)O)c2)cc1 | -16 | -3 | 16 | 90* | 1 | 105
COc1ccc([C@H]2Cc3cccc(O)c3C(=O)O2)cc1O | 10 | -1 | -10 | 85* | -2 | 104
COc1cccc(C(O)c2nc(-c3ccccc3)cs2)c1 (stereo not drawn) | nt | -3 | nt | nt | nt | nt
O=C(NNC(=S)NCc1ccccc1)c1ccc2c(c1)OCO2 | -4 | 0 | 4 | 4 | nt | nt
CCCC(=O)NC(c1ccc(OC)c(OC)c1)c1cc(Cl)c2cccnc2c1O (stereo not drawn) | 19 | 2 | -19 | 0 | nt | nt
Cc1cccc(Oc2ccc(S(=O)(=O)N3CCCCC3)cc2NC(=O)C2=COCCO2)c1 | -35 | 1 | 35 | 31 | -4 | 97
CN(C)S(=O)(=O)c1cccc(NC(=O)c2ccc(COc3ccccc3)cc2)c1 | 45 | 3 | -45 | 0 | nt | nt

Screening results (PubChem)
